Assay results: ChEMBL document CHEMBL1125217, “2-Pyridinone derivatives: a new class of nonnucleoside, HIV-1-specific reverse transcriptase inhibitors” (J Med Chem, 1991)

Key:
[1] = biological target: Human immunodeficiency virus type 1 reverse transcriptase (Human immunodeficiency virus 1, UniProt Q72547); test: Inhibitory activity against HIV-1 reverse transcriptase (RT)
H9 = test: Concentration which inhibited >95% spread of HIV-1 strain IIIb infection in susceptible H-9 cell culture; assay type: functional; details: Homo sapiens, read-out: CIC95
Outline: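 H9 human T-lymphoid cells in RPMI 1640 with 10% heat-inactivated FBS were pre-incubated one day with serial 2-fold inhibitor dilutions, then infected with HIV-1 IIIb at low multiplicity (<0.001). Inhibitor was kept present for 13-14 days. Spread was measured by p24 core antigen ELISA of supernatants. CIC95 is the concentration blocking >95% of spread.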

MT4 = test: Concentration which inhibited >95% spread of HIV-1 strain IIIb infection in susceptible MT-4 cell culture; assay type: functional; details: Homo sapiens, read-out: CIC95
Outline: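 MT-4 human T-lymphoid cells in RPMI 1640 with 10% heat-inactivated FBS were infected en masse with HIV-1 IIIb (multiplicity 0.01) for 24 h. They were then washed and plated with serial 2-fold inhibitor dilutions for 3 more days. Spread was measured by p24 core antigen ELISA. CIC95 is the concentration blocking >95% of spread.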

Row | SMILES | IC50 [1] [nM] | IC95 (H9) [µM] | IC95 (MT4) [µM]
1 | CCc1cc(NCc2nc3ccccc3[nH]2)c(O)nc1C | 6400 | – | –
2 | CCc1cc(NCc2nc3ccccc3s2)c(O)nc1C | 350 | – | –
3 | CCc1cc(NCc2ccc3ccccc3c2)c(=O)[nH]c1C | 440 | – | –
4 | CCc1cc(CCc2nc3ccccc3o2)c(O)nc1C | 22 | 0.2 | 0.1
5 | Cc1ccnc2c1NC(=O)c1cccnc1N2C1CC1 [NEVIRAPINE] | – | – | 0.1
6 | CCc1cc(NCc2nc3c(C)ccc(C)c3o2)c(O)nc1C | 20 | 0.15 | 0.05
7 | CCc1cc(CCN2C(=O)c3ccccc3C2=O)c(O)nc1C | 3700 | 40 | –
8 | CCc1cc(CCc2nc3ccccc3s2)c(O)nc1C | 370 | – | –
9 | CCc1cc(NCc2nc3ccccc3o2)c(O)nc1C | 210 | – | –
10 | CCc1cc(CCc2nc3c(Cl)ccc(Cl)c3o2)c(O)nc1C | 9.6 | – | 0.1
11 | CCc1cc(NCc2cc3ccccc3o2)c(O)nc1C | 235 | – | –
12 | CCc1cc(NCc2nc3c(Cl)ccc(Cl)c3o2)c(O)nc1C [L-697661] | 19 | 0.1 | 0.05
13 | CCc1cc(CCc2cc3ccccc3o2)c(O)nc1C | 77 | – | –
14 | CCc1cc(NCc2nc3c(C)cccc3o2)c(O)nc1C | 125 | – | –
15 | CCc1cc(CCc2nc3c(C)ccc(C)c3o2)c(=O)[nH]c1C | 23 | – | –
16 | CC(C)=CCN1Cc2cccc3[nH]c(=S)n(c23)C[C@@H]1C | – | – | 0.2
17 | CCc1cc(NCc2nc3cccc(C)c3o2)c(O)nc1C | 55 | – | –
